Source: ChEMBL document CHEMBL5724801, “EUbOPEN Chemogenomics Library - Multiplex” (2024)
“And” between values parts separate entries of the source, which are not always exact repeats. Equal values may be shown once.

Tested on: U2OS
Test: Multiplex assay against U2OS
Format: toxicity, cell-based
Conditions: human
Outline: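 Cells stained live at seeding with Hoechst33342, BioTracker Green Microtubule Cytoskeleton Dye, MitoTracker Red and Annexin V Alexa Fluor 680 were imaged on a CQ1 microscope at 37°C and 5% CO2 after compound addition. Their classification by CellPathfinder machine-learning gating ran from Hoechst high-intensity objects versus normal cells, to healthy, pyknosed or fragmented nuclei among normal cells, to mitotic or apoptotic among pyknosed cells. Tubulin, mitochondrial-mass and membrane-permeability phenotypes are per cents of healthy-nucleus cells.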

[1] = 12 h, 1 µM, compound concentration 1 uM
[2] = 12 h, 10 µM, compound concentration 10 uM
[3] = 24 h, 1 µM, compound concentration 1 uM
[4] = 24 h, 10 µM, compound concentration 10 uM
[5] = 48 h, 1 µM, compound concentration 1 uM
[6] = 48 h, 10 µM, compound concentration 10 uM

Structure (SMILES): CC(C)CNc1nc(N2CCN(CC3CCCOC3)CC2)ncc1C(=O)NCc1ccccc1 (stereo unspecified)
- Population Apoptotic (%) [1]: 35.29% and 54.55%
- Population Fragmented Nuclei (%) [1]: 1.32% and 3.94%
- Population Healthy Nuclei (%) [1]: 85.22% and 78.74%
- Population Hoechst High Intensity Objects (%) [1]: 0%
- Population Membrane Permeable-Phenotype (%) [1]: 0.93% and 5%
- Population Mitotic Cells (%) [1]: 64.71% and 45.45%
- Population Normal (%) [1]: 100%
- Population Pyknosed Nuclei (%) [1]: 13.46% and 17.32%
- Population Tubulin-Different-Phenotype (%) [1]: 3.1% and 1%
- Total Cell Count [1]: 379 and 127
- Population Apoptotic (%) [2]: 51.14% and 36.59%
- Population Fragmented Nuclei (%) [2]: 1.76% and 7.28%
- Population Healthy Nuclei (%) [2]: 72.35% and 65.56%
- Population Hoechst High Intensity Objects (%) [2]: 0%
- Population Membrane Permeable-Phenotype (%) [2]: 22.36% and 30.3%
- Population Mitochondria Different-Phenotype (%) [2]: 72.36% and 89.9%
- Population Mitotic Cells (%) [2]: 48.86% and 63.41%
- Population Normal (%) [2]: 100%
- Population Pyknosed Nuclei (%) [2]: 25.88% and 27.15%
- Population Tubulin-Different-Phenotype (%) [2]: 97.15% and 94.95%
- Total Cell Count [2]: 340 and 151
- Population Apoptotic (%) [3]: 43.1% and 31.82%
- Population Fragmented Nuclei (%) [3]: 1.29% and 7.91%
- Population Healthy Nuclei (%) [3]: 86.27% and 76.26%
- Population Hoechst High Intensity Objects (%) [3]: 0.21% and 0%
- Population Membrane Permeable-Phenotype (%) [3]: 2.49% and 9.43%
- Population Mitotic Cells (%) [3]: 56.9% and 68.18%
- Population Normal (%) [3]: 99.79% and 100%
- Population Pyknosed Nuclei (%) [3]: 12.45% and 15.83%
- Population Tubulin-Different-Phenotype (%) [3]: 3.98% and 4.72%
- Population Apoptotic (%) [4]: 71.3% and 64%
- Population Fragmented Nuclei (%) [4]: 3.28% and 4.55%
- Population Healthy Nuclei (%) [4]: 67.21% and 62.99%
- Population Hoechst High Intensity Objects (%) [4]: 0%
- Population Membrane Permeable-Phenotype (%) [4]: 17.07% and 18.56%
- Population Mitochondria Different-Phenotype (%) [4]: 81.3% and 91.75%
- Population Mitotic Cells (%) [4]: 28.7% and 36%
- Population Normal (%) [4]: 100%
- Population Pyknosed Nuclei (%) [4]: 29.51% and 32.47%
- Population Tubulin-Different-Phenotype (%) [4]: 97.15% and 93.81%
- Total Cell Count [4]: 366 and 154
- Population Apoptotic (%) [5]: 58.06% and 46.43%
- Population Fragmented Nuclei (%) [5]: 2.14% and 3.47%
- Population Healthy Nuclei (%) [5]: 86.13% and 80.35%
- Population Hoechst High Intensity Objects (%) [5]: 0%
- Population Membrane Permeable-Phenotype (%) [5]: 1.02% and 4.32%
- Population Mitotic Cells (%) [5]: 41.94% and 53.57%
- Population Normal (%) [5]: 100%
- Population Pyknosed Nuclei (%) [5]: 11.73% and 16.18%
- Population Tubulin-Different-Phenotype (%) [5]: 2.64% and 6.47%
- Population Apoptotic (%) [6]: 80.41% and 90%
- Population Fragmented Nuclei (%) [6]: 7.04% and 6.08%
- Population Healthy Nuclei (%) [6]: 55.78% and 60.14%
- Population Hoechst High Intensity Objects (%) [6]: 0%
- Population Membrane Permeable-Phenotype (%) [6]: 13.06% and 17.98%
- Population Mitochondria Different-Phenotype (%) [6]: 79.28% and 93.26%
- Population Mitotic Cells (%) [6]: 19.59% and 10%
- Population Normal (%) [6]: 100%
- Population Pyknosed Nuclei (%) [6]: 37.19% and 33.78%
- Population Tubulin-Different-Phenotype (%) [6]: 96.4% and 88.76%
- Total Cell Count [6]: 398 and 148

Structure (SMILES): CCCN1CCC[C@@H]2Cc3n[nH]cc3C[C@H]21.Cl [QUINPIROLE HYDROCHLORIDE]
- Population Apoptotic (%) [1]: 71% and 61%
- Population Fragmented Nuclei (%) [1]: 31% and 21%
- Population Healthy Nuclei (%) [1]: 60% and 67%
- Population Hoechst High Intensity Objects (%) [1]: 2% and 0%
- Population Membrane Permeable-Phenotype (%) [1]: 7% and 2%
- Population Mitochondria Different-Phenotype (%) [1]: 1%
- Population Mitotic Cells (%) [1]: 28% and 38%
- Population Normal (%) [1]: 97% and 100%
- Population Pyknosed Nuclei (%) [1]: 8% and 11%
- Population Tubulin-Different-Phenotype (%) [1]: 3% and 2%
- Total Cell Count [1]: 265 and 118
- Population Apoptotic (%) [2]: 58% and 100%
- Population Fragmented Nuclei (%) [2]: 19% and 9%
- Population Healthy Nuclei (%) [2]: 72% and 85%
- Population Hoechst High Intensity Objects (%) [2]: 1% and 2%
- Population Membrane Permeable-Phenotype (%) [2]: 2% and 6%
- Population Mitochondria Different-Phenotype (%) [2]: 0% and 5%
- Population Normal (%) [2]: 98% and 97%
- Population Pyknosed Nuclei (%) [2]: 7% and 4%
- Population Tubulin-Different-Phenotype (%) [2]: 1% and 2%
- Total Cell Count [2]: 228 and 126
- Population Apoptotic (%) [3]: 68% and 77%
- Population Fragmented Nuclei (%) [3]: 27% and 18%
- Population Healthy Nuclei (%) [3]: 64% and 68%
- Population Hoechst High Intensity Objects (%) [3]: 1% and 0%
- Population Membrane Permeable-Phenotype (%) [3]: 4%
- Population Mitochondria Different-Phenotype (%) [3]: 3% and 4%
- Population Mitotic Cells (%) [3]: 31% and 22%
- Population Normal (%) [3]: 98% and 100%
- Population Pyknosed Nuclei (%) [3]: 7% and 13%
- Population Tubulin-Different-Phenotype (%) [3]: 3% and 4%
- Total Cell Count [3]: 299 and 138
- Population Apoptotic (%) [4]: 88% and 92%
- Population Fragmented Nuclei (%) [4]: 13% and 9%
- Population Healthy Nuclei (%) [4]: 80% and 82%
- Population Hoechst High Intensity Objects (%) [4]: 2% and 0%
- Population Membrane Permeable-Phenotype (%) [4]: 2% and 0%
- Population Mitochondria Different-Phenotype (%) [4]: 0% and 1%
- Population Mitotic Cells (%) [4]: 11% and 7%
- Population Normal (%) [4]: 97% and 99%
- Population Pyknosed Nuclei (%) [4]: 6% and 8%
- Population Tubulin-Different-Phenotype (%) [4]: 1% and 0%
- Total Cell Count [4]: 281 and 163
- Population Apoptotic (%) [5]: 75% and 78%
- Population Fragmented Nuclei (%) [5]: 19% and 17%
- Population Healthy Nuclei (%) [5]: 74% and 69%
- Population Hoechst High Intensity Objects (%) [5]: 1% and 3%
- Population Membrane Permeable-Phenotype (%) [5]: 4%
- Population Mitochondria Different-Phenotype (%) [5]: 1% and 5%
- Population Mitotic Cells (%) [5]: 25% and 21%
- Population Normal (%) [5]: 98% and 96%
- Population Pyknosed Nuclei (%) [5]: 6% and 13%
- Population Tubulin-Different-Phenotype (%) [5]: 2%
- Total Cell Count [5]: 425 and 180
- Population Apoptotic (%) [6]: 86% and 91%
- Population Fragmented Nuclei (%) [6]: 11% and 12%
- Population Healthy Nuclei (%) [6]: 78%
- Population Hoechst High Intensity Objects (%) [6]: 3% and 1%
- Population Membrane Permeable-Phenotype (%) [6]: 4% and 6%
- Population Mitochondria Different-Phenotype (%) [6]: 1% and 4%
- Population Mitotic Cells (%) [6]: 13% and 8%
- Population Normal (%) [6]: 96% and 98%
- Population Pyknosed Nuclei (%) [6]: 9%
- Population Tubulin-Different-Phenotype (%) [6]: 3% and 2%
- Total Cell Count [6]: 386 and 251
